Measured values reported in ChEMBL document CHEMBL4428066, “Small Molecule Reversible Inhibitors of Bruton's Tyrosine Kinase (BTK): Structure-Activity Relationships Leading to the Identification of 7-(2-Hydroxypropan-2-yl)-4-[2-methyl-3-(4-oxo-3,4-dihydroquinazolin-3-yl)phenyl]-9H-carbazole-1-carboxamide (BMS-935177)” (J Med Chem, 2016).
≈ marks a conversion by molar mass, not a printed value. Calls of active or inactive are those of the source. The calls are words filed in the database; no cut-off is given here.

Key:
[1] = Protein binding in human serum; type: ADME, cell-free; details: read-out: PB (converted)
[2] = Cmax in cynomolgus monkey plasma at 2 mg/kg, administered through oral gavage after 0.25 to 48 hrs by LC/MS/MS analysis; type: ADME, organism-based, Macaca fascicularis; parameters: dose 2 mg/kg, route oral
Salmonella typhimurium = experiment: Mutagenic activity in Salmonella typhimurium by AMES test; type: toxicity, organism-based; details: salmonella enterica subsp. enterica serovar typhimurium
Mus musculus [3] = experiment: Antiarthritic activity in po dosed CIA DBA/1 mouse model assessed as reduction of disease severity after 21 days; type: functional, organism-based
[4] = Volume of distribution in steady state in Sprague-Dawley rat at 2 mg/kg, iv through bolus administration by LC/MS/MS analysis; type: ADME, organism-based; details: in vivo, read-out: Vdss
[5] = Volume of distribution in steady state in Beagle dog at 2 mg/kg, iv through bolus administration after 0.167 to 48 hrs by LC/MS/MS analysis; type: ADME, organism-based, Canis lupus familiaris; details: in vivo, read-out: Vdss
[6] = molecular target: Proto-oncogene tyrosine-protein kinase receptor Ret (Homo sapiens, UniProt P07949); experiment: Inhibition of partial length human RET expressed in bacterial system
Sequence of Proto-oncogene tyrosine-protein kinase receptor Ret (P07949 whole entry): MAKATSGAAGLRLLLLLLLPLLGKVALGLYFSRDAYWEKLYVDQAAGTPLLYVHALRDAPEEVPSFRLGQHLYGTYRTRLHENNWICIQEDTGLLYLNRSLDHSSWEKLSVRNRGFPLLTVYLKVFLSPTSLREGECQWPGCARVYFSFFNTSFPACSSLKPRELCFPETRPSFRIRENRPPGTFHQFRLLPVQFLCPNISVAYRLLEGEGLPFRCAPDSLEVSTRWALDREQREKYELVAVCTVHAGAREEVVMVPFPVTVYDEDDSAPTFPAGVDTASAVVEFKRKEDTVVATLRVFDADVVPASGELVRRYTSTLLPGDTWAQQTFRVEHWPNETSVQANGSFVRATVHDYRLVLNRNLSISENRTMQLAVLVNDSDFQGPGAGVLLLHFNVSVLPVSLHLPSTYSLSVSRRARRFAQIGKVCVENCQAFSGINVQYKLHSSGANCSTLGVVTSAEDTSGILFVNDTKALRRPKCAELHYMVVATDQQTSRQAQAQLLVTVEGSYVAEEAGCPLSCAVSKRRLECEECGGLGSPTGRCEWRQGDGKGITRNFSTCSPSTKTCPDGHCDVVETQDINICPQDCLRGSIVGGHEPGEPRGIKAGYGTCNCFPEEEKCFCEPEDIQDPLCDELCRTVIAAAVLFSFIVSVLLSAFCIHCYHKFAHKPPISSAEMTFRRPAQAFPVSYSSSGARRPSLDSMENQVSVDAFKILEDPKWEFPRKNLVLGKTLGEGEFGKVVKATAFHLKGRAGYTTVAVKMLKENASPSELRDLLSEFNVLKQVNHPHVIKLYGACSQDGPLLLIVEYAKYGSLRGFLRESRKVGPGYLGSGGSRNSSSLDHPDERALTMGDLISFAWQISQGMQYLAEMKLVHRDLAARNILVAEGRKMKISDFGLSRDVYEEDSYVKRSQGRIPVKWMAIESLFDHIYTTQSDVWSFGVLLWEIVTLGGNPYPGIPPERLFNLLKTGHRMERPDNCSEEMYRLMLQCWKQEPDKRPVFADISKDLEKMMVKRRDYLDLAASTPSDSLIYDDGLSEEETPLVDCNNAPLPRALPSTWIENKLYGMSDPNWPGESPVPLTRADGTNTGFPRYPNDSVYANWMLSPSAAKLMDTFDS

[7] = Cmax in Beagle dog plasma at 2 mg/kg, administered through oral gavage after 0.25 to 48 hrs by LC/MS/MS analysis; type: ADME, organism-based, Canis lupus familiaris; parameters: dose 2 mg/kg, route oral
[8] = molecular target: Tyrosine-protein kinase BTK (Mus musculus, UniProt P35991); experiment: Inhibition of BTK in mouse whole blood assessed as suppression of BCR/anti-IgM stimulated CD69 surface expression on B cells after 18 hrs by FACS analysis; type: tissue-based
Summary of the method: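 Mouse whole blood stimulated through the BCR; CD69 on the B-cell surface read by FACS with gating on B cells. IC50 reported as mean ± standard deviation of three determinations.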

[9] = molecular target: Cytoplasmic tyrosine-protein kinase BMX (Homo sapiens, UniProt P51813); experiment: Inhibition of full length human BMX expressed in bacterial system
[10] = AUC (0 to 24 hrs) in Balb/C mouse at 10 mg/kg, po; type: ADME, organism-based; parameters: time < 24 hr, dose 10 mg/kg, route oral; details: in vivo
Summary of the method: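 Male Balb/C mice dosed orally once at 10 mg/kg in PEG300/TPGS/ethanol (90/5/5 v/v/v).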

[11] = Solubility of the compound in fed state simulated intestinal fluid; type: physicochemical
[12] = Half life in Sprague-Dawley rat plasma at 2 mg/kg, iv through bolus administration by LC/MS/MS analysis; type: ADME, organism-based
Mus musculus [13] = experiment: Antiarthritic activity in Balb/C mouse model of anti-collagen antibody-induced arthritis assessed as reduction in paw clinical scores at 30 mg/kg, po dosed daily for 3 days followed by LPS challenge; type: functional, organism-based
[14] = Cmax in Sprague-Dawley rat plasma at 5 mg/kg, administered through oral gavage by LC/MS/MS analysis; type: ADME, organism-based; parameters: dose 5 mg/kg, route oral
[15] = AUC in cynomolgus monkey plasma at 2 mg/kg, administered through oral gavage after 0.25 to 48 hrs by LC/MS/MS analysis; type: ADME, organism-based, Macaca fascicularis; parameters: time upper 48 hr, dose 2 mg/kg, time lower 0.25 hr, route oral
[16] = molecular target: Receptor tyrosine-protein kinase erbB-4 (Homo sapiens, UniProt Q15303); experiment: Inhibition of partial length human HER4 expressed in bacterial system
Sequence of Receptor tyrosine-protein kinase erbB-4 (Q15303 whole entry): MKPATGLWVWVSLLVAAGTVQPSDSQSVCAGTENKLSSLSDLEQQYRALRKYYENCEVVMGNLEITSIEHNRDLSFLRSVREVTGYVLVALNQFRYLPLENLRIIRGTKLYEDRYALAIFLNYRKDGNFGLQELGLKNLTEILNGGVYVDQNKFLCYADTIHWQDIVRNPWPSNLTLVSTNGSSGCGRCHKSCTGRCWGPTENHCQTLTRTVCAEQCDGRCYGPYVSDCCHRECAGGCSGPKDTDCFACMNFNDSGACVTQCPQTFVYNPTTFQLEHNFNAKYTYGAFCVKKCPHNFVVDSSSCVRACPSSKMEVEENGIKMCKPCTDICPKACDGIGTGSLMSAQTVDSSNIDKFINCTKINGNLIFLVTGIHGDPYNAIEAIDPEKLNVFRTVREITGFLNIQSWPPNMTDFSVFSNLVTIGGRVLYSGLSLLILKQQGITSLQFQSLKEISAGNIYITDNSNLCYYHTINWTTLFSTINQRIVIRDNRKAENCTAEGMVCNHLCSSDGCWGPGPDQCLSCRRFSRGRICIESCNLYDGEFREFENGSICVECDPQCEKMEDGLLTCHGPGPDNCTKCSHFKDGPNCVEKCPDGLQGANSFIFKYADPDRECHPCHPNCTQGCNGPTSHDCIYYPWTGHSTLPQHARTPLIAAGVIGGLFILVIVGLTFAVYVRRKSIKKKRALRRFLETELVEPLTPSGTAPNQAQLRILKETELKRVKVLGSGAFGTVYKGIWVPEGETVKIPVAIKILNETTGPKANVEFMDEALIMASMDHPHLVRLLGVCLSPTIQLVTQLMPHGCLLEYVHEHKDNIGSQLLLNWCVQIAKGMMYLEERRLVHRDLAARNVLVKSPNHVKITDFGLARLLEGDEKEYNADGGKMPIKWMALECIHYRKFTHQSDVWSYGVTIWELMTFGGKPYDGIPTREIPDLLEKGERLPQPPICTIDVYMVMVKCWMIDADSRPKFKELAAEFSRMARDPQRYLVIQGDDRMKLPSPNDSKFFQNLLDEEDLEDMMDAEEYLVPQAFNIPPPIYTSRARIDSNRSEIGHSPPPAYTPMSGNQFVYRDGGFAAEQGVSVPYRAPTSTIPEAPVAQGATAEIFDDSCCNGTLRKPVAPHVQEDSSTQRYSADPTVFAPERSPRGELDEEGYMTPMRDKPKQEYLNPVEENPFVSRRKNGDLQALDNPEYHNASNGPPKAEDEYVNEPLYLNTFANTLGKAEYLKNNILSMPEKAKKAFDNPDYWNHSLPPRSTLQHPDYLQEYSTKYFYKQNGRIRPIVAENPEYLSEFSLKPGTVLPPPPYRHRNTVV

[17] = Volume of distribution in steady state in cynomolgus monkey at 2 mg/kg, iv through bolus administration after 0.167 to 48 hrs by LC/MS/MS analysis; type: ADME, organism-based, Macaca fascicularis; details: in vivo, read-out: Vdss
Mus musculus [18] = experiment: Antiarthritic activity in DBA/1 mouse model of collagen-induced arthritis inflammation assessed as inhibition of inflammation dosed daily and orally beginning on day of primary immunization by H and E staining based microscopy; type: functional, organism-based
[19] = molecular target: Tyrosine-protein kinase Lck (Homo sapiens, UniProt P06239); experiment: Inhibition of partial length human LCK expressed in bacterial system
Sequence of Tyrosine-protein kinase Lck (P06239 whole entry): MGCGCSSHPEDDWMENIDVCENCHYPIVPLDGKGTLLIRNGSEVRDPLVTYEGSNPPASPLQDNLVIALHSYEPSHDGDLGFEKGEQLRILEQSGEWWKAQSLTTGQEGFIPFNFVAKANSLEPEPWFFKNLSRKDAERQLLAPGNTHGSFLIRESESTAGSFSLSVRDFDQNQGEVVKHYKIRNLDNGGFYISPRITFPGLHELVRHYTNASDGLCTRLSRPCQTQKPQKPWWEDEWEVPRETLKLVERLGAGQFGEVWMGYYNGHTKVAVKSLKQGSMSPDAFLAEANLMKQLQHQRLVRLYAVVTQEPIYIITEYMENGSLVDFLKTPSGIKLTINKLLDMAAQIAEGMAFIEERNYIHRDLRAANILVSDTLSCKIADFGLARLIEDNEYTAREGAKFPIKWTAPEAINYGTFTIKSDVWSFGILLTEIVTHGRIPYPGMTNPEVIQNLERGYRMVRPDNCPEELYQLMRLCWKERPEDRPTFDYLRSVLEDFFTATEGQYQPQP

Mus musculus [20] = experiment: Antiarthritic activity in DBA/1 mouse model of collagen-induced arthritis inflammation assessed reduction in disease severity dosed daily and orally beginning on day of primary immunization; type: functional, organism-based
Mus musculus [21] = experiment: Antiarthritic activity in DBA/1 mouse model of collagen-induced arthritis inflammation assessed as protection against bone mass loss dosed daily and orally beginning on day of primary immunization by microcomputed tomography imaging analysis; type: functional, organism-based
[22] = Half life in cynomolgus monkey plasma at 2 mg/kg, iv through bolus administration after 0.167 to 48 hrs by LC/MS/MS analysis; type: ADME, organism-based, Macaca fascicularis
[23] = molecular target: Tyrosine-protein kinase Tec (Homo sapiens, UniProt P42680); experiment: Inhibition of partial length human TEC expressed in bacterial system
Mus musculus [24] = experiment: Antiarthritic activity in DBA/1 mouse model of collagen-induced arthritis inflammation assessed as presence of presence of recognizable small individual bones at foot and ankle at 20 mg/kg, po dosed daily beginning on day of primary immunization by microcomputed tomography imaging analysis; type: functional, organism-based
[25] = Tmax in cynomolgus monkey plasma at 2 mg/kg, administered through oral gavage after 0.25 to 48 hrs by LC/MS/MS analysis; type: ADME, organism-based, Macaca fascicularis
Cytochrome P450 3A4 = Cytochrome P450 3A4 (Homo sapiens, UniProt P08684); experiment: Inhibition of human liver microsomes CYP3A4 after 30 mins in presence of NADPH; type: ADME
Sequence of Cytochrome P450 3A4 (P08684 whole entry): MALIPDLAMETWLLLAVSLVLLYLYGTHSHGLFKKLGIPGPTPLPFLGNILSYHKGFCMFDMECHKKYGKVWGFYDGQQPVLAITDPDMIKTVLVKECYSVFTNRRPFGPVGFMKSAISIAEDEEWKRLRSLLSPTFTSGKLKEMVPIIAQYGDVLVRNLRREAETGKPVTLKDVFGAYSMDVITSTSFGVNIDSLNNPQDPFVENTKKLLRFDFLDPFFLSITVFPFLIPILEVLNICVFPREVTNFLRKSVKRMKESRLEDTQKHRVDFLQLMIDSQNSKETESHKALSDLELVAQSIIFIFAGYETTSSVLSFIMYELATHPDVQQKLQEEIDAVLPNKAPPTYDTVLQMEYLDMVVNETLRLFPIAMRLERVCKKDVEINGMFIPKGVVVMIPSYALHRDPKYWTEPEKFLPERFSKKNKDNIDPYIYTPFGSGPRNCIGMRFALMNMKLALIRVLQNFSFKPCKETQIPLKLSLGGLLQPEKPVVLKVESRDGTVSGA

[26] = Plasma clearance in cynomolgus monkey at 2 mg/kg, iv through bolus administration after 0.167 to 48 hrs by LC/MS/MS analysis; type: ADME, organism-based, Macaca fascicularis
[27] = Oral bioavailability in Beagle dog at 2 mg/kg after 0.25 to 48 hrs by LC/MS/MS analysis; type: ADME, organism-based, Canis lupus familiaris; details: in vivo
[28] = AUC in mouse plasma at 5 mg/kg, administered through oral gavage after 0.25 to 24 hrs by LC/MS/MS analysis; type: ADME, organism-based; parameters: time 0.25-24 hr, dose 5 mg/kg, route oral
Cytochrome P450 2C8 = Cytochrome P450 2C8 (Homo sapiens, UniProt P10632); experiment: Inhibition of human liver microsomes CYP2C8 after 30 mins in presence of NADPH; type: ADME
Sequence of Cytochrome P450 2C8 (P10632 whole entry): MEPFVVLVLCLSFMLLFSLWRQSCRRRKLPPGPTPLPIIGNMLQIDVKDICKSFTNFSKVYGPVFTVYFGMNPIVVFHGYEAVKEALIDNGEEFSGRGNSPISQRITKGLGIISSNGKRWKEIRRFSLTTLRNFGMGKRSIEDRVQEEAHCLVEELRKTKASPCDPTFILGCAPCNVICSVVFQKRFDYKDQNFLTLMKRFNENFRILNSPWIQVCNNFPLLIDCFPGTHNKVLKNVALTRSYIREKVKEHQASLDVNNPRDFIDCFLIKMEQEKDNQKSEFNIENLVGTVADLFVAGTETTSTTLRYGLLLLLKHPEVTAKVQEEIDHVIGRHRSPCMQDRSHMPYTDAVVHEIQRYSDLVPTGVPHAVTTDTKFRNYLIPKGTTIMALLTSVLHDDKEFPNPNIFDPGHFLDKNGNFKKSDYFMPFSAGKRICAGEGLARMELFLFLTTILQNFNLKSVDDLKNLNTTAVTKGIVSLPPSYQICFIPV

[29] = Aqueous solubility of the compound; type: physicochemical; details: aqueous medium
Cytochrome P450 2D6 = Cytochrome P450 2D6 (Homo sapiens, UniProt P10635); experiment: Inhibition of human liver microsomes CYP2D6 after 30 mins in presence of NADPH; type: ADME
Sequence of Cytochrome P450 2D6 (P10635 whole entry): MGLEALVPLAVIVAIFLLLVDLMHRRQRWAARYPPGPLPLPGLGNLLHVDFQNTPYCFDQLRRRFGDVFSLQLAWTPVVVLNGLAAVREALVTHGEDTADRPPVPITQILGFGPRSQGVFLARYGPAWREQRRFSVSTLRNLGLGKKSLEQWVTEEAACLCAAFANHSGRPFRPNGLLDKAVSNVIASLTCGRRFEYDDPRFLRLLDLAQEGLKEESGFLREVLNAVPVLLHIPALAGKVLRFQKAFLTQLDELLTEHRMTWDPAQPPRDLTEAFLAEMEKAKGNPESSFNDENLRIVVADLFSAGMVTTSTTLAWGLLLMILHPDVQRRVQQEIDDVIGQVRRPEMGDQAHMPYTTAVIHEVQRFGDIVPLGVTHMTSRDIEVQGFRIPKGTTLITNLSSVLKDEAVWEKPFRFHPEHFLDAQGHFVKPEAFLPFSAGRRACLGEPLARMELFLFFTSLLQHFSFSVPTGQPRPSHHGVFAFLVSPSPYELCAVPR

Cytochrome P450 2B6 = Cytochrome P450 2B6 (Homo sapiens, UniProt P20813); experiment: Inhibition of human liver microsomes CYP2B6 after 30 mins in presence of NADPH; type: ADME
Sequence of Cytochrome P450 2B6 (P20813 whole entry): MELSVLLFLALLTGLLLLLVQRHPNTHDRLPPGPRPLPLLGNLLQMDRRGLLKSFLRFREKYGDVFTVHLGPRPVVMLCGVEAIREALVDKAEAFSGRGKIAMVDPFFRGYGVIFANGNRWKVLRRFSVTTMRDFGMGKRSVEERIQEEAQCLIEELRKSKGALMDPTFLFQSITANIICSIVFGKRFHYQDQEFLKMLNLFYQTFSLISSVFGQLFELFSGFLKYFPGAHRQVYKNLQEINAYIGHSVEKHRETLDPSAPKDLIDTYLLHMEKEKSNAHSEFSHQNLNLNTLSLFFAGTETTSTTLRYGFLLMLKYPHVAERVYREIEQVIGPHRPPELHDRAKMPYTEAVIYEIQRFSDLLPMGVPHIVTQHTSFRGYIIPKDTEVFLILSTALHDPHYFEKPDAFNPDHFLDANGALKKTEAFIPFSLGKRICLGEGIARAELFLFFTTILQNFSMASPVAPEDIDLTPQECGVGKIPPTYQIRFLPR

[30] = Passive permeability from apical to basolateral side in human Caco2 cells; type: ADME, cell-based; details: Caco-2, read-out: permeability
Mus musculus [31] = experiment: Antiarthritic activity in DBA/1 mouse model of collagen-induced arthritis inflammation assessed as reduction of disease severity at 30 mg/kg, qd administered through oral gavage dosed after day 21 booster immunization; type: functional, organism-based
[32] = Oral bioavailability in mouse at 5 mg/kg after 0.25 to 24 hrs by LC/MS/MS analysis; type: ADME, organism-based; details: in vivo
[33] = Cmax in mouse plasma at 5 mg/kg, administered through oral gavage after 0.25 to 24 hrs by LC/MS/MS analysis; type: ADME, organism-based; parameters: dose 5 mg/kg, route oral
[34] = Plasma clearance in Beagle dog at 2 mg/kg, iv through bolus administration after 0.167 to 48 hrs by LC/MS/MS analysis; type: ADME, organism-based, Canis lupus familiaris

- fraction unbound [1]: 0.006
- Cmax [2]: 4.8 µM
- Vd [4]: 2.6 L/kg
- Vd [5]: 3.2 L/kg
- IC50 [6]: 0.11 µM
- Cmax [7]: 1.2 µM
- IC50 [8]: 2.06 µM
- IC50 [9]: 0.024 µM
- AUC(0-t) at 24 h [10]: 80 µM·h
- solubility [11]: 0.06 mg/mL (≈ 119 µM)
- half-life [12]: 5.1 h
- Cmax [14]: 2 µM
- AUC [15]: 32 µM·h
- IC50 [16]: 0.05 µM
- Vd [17]: 1.6 L/kg
- IC50 [19]: 0.15 µM
- half-life [22]: 10.6 h
- IC50 [23]: 0.013 µM
- Tmax [25]: 2.7 h
- IC50 (Cytochrome P450 3A4): > 40 µM
- clearance [26]: 0.126 L/h/kg
- bioavailability [27]: 100%
- AUC [28]: 30.8 µM·h
- IC50 (Cytochrome P450 2C8): > 8 µM
- solubility [29]: < 0.001 mg/mL
- IC50 (Cytochrome P450 2D6): > 40 µM
- IC50 (Cytochrome P450 2B6): > 40 µM
- Papp A→B [30]: < 15 nm/s
- bioavailability [32]: 94%
- Cmax [33]: 3.8 µM
- clearance [34]: 0.222 L/h/kg
Structure (SMILES): Cc1c(-c2ccc(C(N)=O)c3[nH]c4cc(C(C)(C)O)ccc4c23)cccc1-n1cnc2ccccc2c1=O
- Activity (Salmonella typhimurium): Non-Toxic
- Activity (Mus musculus [3]): Dose-dependent effect
- Activity (Mus musculus [13]): Active
- Activity (Mus musculus [18]): Active
- Activity (Mus musculus [20]): Dose-dependent effect
- Activity (Mus musculus [21]): Dose-dependent effect
- Activity (Mus musculus [24]): Active
- Activity (Mus musculus [31]): Active
